The values below come from ChEMBL document CHEMBL2380292, “Discovery of SAR184841, a potent and long-lasting inhibitor of 11β-hydroxysteroid dehydrogenase type 1, active in a physiopathological animal model of T2D” (Bioorg Med Chem Lett, 2013).

A short description of data set [1]: Plasma concentration in C57Bl/6J mouse at 10 mg/kg, po 22 hrs post last dose. The data set is classed as ADME, organism-based. Further details: dose 10 mg/kg, route oral. A digest of the protocol:
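C57Bl/6J mice, 20 weeks old, kept on a high-fat/high-fructose diet (diet-induced obese), were dosed orally once daily for 4 weeks at 1, 3 or 10 mg/kg/day in methylcellulose-Tween 80 vehicle. Lean and obese vehicle-treated controls were included, with n = 9–10 per group. Food intake and body weight were followed. Plasma drug levels were taken at study end, about 22 h after the last dose.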

For data set [2], the system named is Mus musculus. Nature of the data set: Antidiabetic activity in diet induced obese C57Bl/6J mouse assessed as plasma glucose level at 10 mg/kg, po qd administered for 4 weeks (reference value: 297 +/- 15 mg/dL). It is filed as functional.
Data set [3] relates to Mus musculus. In words: Antidiabetic activity in po dosed C57Bl/6J mouse assessed as reduction in plasma glucose level administered for 4 weeks. The data set is classed as functional, organism-based.
The target of data set [4] is 11-beta-hydroxysteroid dehydrogenase 1 (Rattus norvegicus, UniProt P16232). In words: Inhibition of rat 11beta-HSD1.
A short description of another data set: in vivo. The following applies: rat, liver, po, 10 mg/kg.
The test system of data set [5] is Mus musculus. In words: Antidiabetic activity in diet induced obese C57Bl/6J mouse assessed as plasma triglyceride level at 1 mg/kg, po qd administered for 4 weeks (reference value: 36.2 +/- 2.1 […]). The data set is classed as functional.
The subject of data set [6] is Mus musculus. In words: Antidiabetic activity in diet induced obese C57Bl/6J mouse assessed as plasma glucose level at 3 mg/kg, po qd administered for 4 weeks (reference value: 297 +/- 15 mg/dL). It is filed as functional.
For data set [7], the system named is Mus musculus. Nature of the data set: Antidiabetic activity in diet induced obese C57Bl/6J mouse assessed as plasma triglyceride level at 10 mg/kg, po qd administered for 4 weeks (reference value: 36.2 +/- 2.1 […]). It is filed as functional.
In data set [8] the test system is Mus musculus. In words: Ex vivo inhibition of 11beta-HSD1 in C57Bl/6J mouse subcutaneous fat at 30 mg/kg, po after 16 hrs. It is filed as functional. The procedure, abridged:
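Mice given a single oral dose as a suspension in Tween 80/0.6% methylcellulose (0.5/99.5, v/v) at 10 mL/kg. At 2 h or 16 h post-dose, animals were killed by cervical dislocation and 50 mg liver and 200 mg subcutaneous fat were taken for 11β-HSD1 activity. Reactions were stopped with HCl 1 N/methanol (1/1). 3H-cortisone and 3H-cortisol were quantified by HPLC with flow scintillation detection.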

In a further data set the test system is Liver microsomes. Nature of the data set: Metabolic stability in rat liver microsomes. The data set is classed as ADME, Microsome. Background: Liver microsomes are a subcellular fraction often used to study metabolism.
In data set [9] the target is T1, 11-beta-hydroxysteroid dehydrogenase type 2 (Homo sapiens, UniProt P80365).
T1 sequence (P80365 whole entry): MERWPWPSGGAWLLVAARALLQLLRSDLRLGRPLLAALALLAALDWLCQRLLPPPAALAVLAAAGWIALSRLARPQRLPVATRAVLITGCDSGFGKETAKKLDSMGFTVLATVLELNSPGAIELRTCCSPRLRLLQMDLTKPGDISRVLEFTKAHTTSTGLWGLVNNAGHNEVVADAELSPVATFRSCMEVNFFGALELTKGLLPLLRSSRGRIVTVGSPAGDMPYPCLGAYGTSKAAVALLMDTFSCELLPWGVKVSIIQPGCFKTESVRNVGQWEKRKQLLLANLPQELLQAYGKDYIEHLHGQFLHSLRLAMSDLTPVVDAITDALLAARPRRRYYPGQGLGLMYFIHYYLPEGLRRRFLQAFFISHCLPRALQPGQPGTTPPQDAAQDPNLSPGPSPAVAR
Nature of the data set: Inhibition of human 11beta-HSD2.

Data set [10] deals with Mus musculus. Nature of the data set: Antidiabetic activity in diet induced obese C57Bl/6J mouse assessed as liver triglyceride level at 10 mg/kg, po qd administered for 4 weeks (reference value: 210.5 +/- 15.4 mg/g). The data set is classed as functional.
Data set [11] concerns Mus musculus. In words: Antidiabetic activity in diet induced obese C57Bl/6J mouse assessed as liver triglyceride level at 3 mg/kg, po qd administered for 4 weeks (reference value: 210.5 +/- 15.4 mg/g). It is filed as functional.
The next data set concerns the target Cytochrome P450 3A4 (Homo sapiens, UniProt P08684). Nature of the data set: Inhibition of CYP3A4 (unknown origin). It is filed as ADME.
Data set [12] concerns Mus musculus. Nature of the data set: Antidiabetic activity in diet induced obese C57Bl/6J mouse assessed as plasma glucose level at 1 mg/kg, po qd administered for 4 weeks (reference value: 297 +/- 15 mg/dL). The data set is classed as functional.
Data set [13] concerns Mus musculus. Nature of the data set: Hepatotoxicity in C57Bl/6J mouse assessed as alteration of liver function biomarkers at 1 to 10 mg/kg, po after 4 weeks. The data set is classed as toxicity, organism-based. Further details: dose 1-10 mg/kg, route oral. The note with it: in vivo, 672 h.

A value given as a limit tells only on which side of the number the result lay.

11-beta-hydroxysteroid dehydrogenase 1, sequence (P16232 whole entry): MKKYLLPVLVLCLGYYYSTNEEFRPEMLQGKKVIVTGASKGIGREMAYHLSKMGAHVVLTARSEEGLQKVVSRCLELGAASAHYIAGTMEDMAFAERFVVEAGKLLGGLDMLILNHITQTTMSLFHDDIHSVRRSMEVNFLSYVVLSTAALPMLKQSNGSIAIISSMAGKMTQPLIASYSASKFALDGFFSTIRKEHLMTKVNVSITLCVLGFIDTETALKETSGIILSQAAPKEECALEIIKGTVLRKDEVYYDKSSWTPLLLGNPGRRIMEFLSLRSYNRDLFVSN
Cytochrome P450 3A4, sequence (P08684 whole entry): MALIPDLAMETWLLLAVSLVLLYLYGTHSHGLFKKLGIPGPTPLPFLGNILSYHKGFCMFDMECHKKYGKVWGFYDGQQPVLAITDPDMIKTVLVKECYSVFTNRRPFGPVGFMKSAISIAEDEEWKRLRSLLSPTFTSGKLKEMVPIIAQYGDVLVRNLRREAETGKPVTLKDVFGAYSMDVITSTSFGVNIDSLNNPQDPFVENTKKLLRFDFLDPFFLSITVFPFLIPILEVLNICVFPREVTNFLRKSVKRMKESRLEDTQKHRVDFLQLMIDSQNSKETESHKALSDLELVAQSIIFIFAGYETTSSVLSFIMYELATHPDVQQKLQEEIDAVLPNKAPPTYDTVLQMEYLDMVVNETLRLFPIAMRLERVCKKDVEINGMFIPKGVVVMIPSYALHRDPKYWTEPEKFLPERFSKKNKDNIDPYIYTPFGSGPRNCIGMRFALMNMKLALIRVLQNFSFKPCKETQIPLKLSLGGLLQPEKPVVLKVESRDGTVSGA

For the compound `CC(C)(C)N1CCN(c2ccc(N3CCN(C(=O)N[C@H]4C5CC6CC4C[C@](C(N)=O)(C6)C5)c4ccccc43)nc2)CC1`, the concentration at 22 h in data set [1] turned out to be 2.6 nM. Besides, the Activity with Mus musculus [2] is 224.6 mg/dL; in the data set with Mus musculus [3] it was “Dose-dependent effect”; in the data set on Mus musculus [5], 33.8 mg/mL; with Mus musculus [6], 251 mg/dL; with Mus musculus [7], 35 mg/mL; with Mus musculus [10] it was 129.1 mg/g. Also, the Activity with Mus musculus [11] is 142.8 mg/g; in the data set on Mus musculus [12] it was 263 mg/dL; in the data set on Mus musculus [13], “Non-toxic”. Also, the IC50 (in general, the concentration that gives 50% inhibition) is 0.007 µM in [4], 4 µM in [9] and greater than 50 µM at Cytochrome P450 3A4. For the same compound, the Kp in “in vivo” amounted to 224. Moreover, in the data set on Mus musculus [8], the inhibition in vivo (usually the relative decrease from the control value, in per cent) at 30 mg/kg was determined as 60%. Further, the Stability in the data set on Liver microsomes is recorded as 15%.
